Twelve compounds from ChEMBL document CHEMBL1140332, “Design, synthesis, and enzymatic evaluation of N1-acyloxyalkyl- and N1-oxazolidin-2,4-dion-5-yl-substituted beta-lactams as novel inhibitors of human leukocyte elastase” (J Med Chem, 2005) can be followed below.

For assay [1], the target named is T1, Neutrophil elastase (Homo sapiens) (UniProt P08246).
T1 sequence (whole entry): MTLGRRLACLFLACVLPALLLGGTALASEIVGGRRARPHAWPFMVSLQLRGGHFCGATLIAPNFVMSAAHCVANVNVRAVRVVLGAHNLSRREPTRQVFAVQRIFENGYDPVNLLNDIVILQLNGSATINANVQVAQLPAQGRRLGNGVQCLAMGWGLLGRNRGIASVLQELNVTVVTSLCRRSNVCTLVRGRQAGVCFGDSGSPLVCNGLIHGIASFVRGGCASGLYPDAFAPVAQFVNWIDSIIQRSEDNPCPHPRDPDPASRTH
The experiment in a line: Second order rate constant for inhibition of Human leukocyte elastase (major diastereomeric pair of enantiomer). In outline:
(§1)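 Human leukocyte elastase (20 μM stock in pH 5.0 acetate buffer) incubated with inhibitor added from DMSO stock in 0.1 M HEPES pH 7.2, 25 °C. Aliquots withdrawn at intervals are diluted into HEPES containing MeO-Suc-Ala-Ala-Pro-Val-p-NA, and initial rates are followed at 410 nm over 60 s against control incubations. k_obs comes from plots of v/v0 versus time (Kitz–Wilson incubation method).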

The target in assay [2] is T1, Neutrophil elastase (Homo sapiens). The experiment in a line: Second order rate constant for inhibition of Human leukocyte elastase (minor diastereomeric pair of enantiomer). In outline:
as §1

Assay [3] shares this target. Kind of assay: Second order rate constant for inhibition of Human leukocyte elastase (minor diastereomeric pair of enantiomer); NI=no inhibition. In outline: as §1
The target is the same in assay [4]. Kind of assay: Second order rate constant for inhibition of Human leukocyte elastase (major diastereomeric 2 pairs of enantiomer). The gist of the method:
as §1

The source made the active and inactive calls. The calls are words filed in the database; no cut-off is given here.

As for `CCOC(=O)C(OC(=O)c1ccc(OC)cc1)N1CC(CC)(CC)C1=O` (stereo unspecified), the k obs / 1 in assay [1] is 10.7 1/M 1/s.

With `CCC1(CC)C(=O)N(COC(=O)Nc2ccc(OC)cc2)C1S(=O)(=O)c1ccccc1` (stereo unspecified), the k obs / 1 in assay [1] was 100 1/M 1/s.

For the compound `CCC1(CC)C(=O)N(C2OC(=O)N(Cc3ccccc3)C2=O)C1Oc1ccccc1` (stereo unspecified), the k obs / 1 in assay [1] is 115 1/M 1/s; in assay [2], 144 1/M 1/s.

Consider `CCOC(=O)C(OC(=O)NC(=O)[n+]1ccccc1C(=O)OC)N1C(=O)C(CC)(CC)C1S(=O)(=O)c1ccccc1` (stereo unspecified), for which the k obs / 1 in assay [1] was 26.6 1/M 1/s. Moreover, in assay [3], the “k obs / 1” value was “inactive”.

Take `CCC1(CC)C(=O)N(C2OC(=O)N(Cc3ccccc3)C2=O)C1S(=O)(=O)c1ccccc1` (stereo unspecified): the values for the k obs / 1 in assay [1] and in assay [2] were 68.5 1/M 1/s and 51 1/M 1/s, respectively.

For `CCC1(CC)C(=O)N(C2OC(=O)N(C(=O)[n+]3ccc(OC)cc3)C2=O)C1S(=O)(=O)c1ccccc1` (stereo unspecified), the k obs / 1 is 43.2 1/M 1/s in assay [1] and 49.7 1/M 1/s in assay [2].

As for `CCC1(CC)CN(C2OC(=O)N(Cc3ccccc3)C2=O)C1=O` (stereo unspecified), in assay [1], the k obs / 1 was 23.9 1/M 1/s.

`CCC1(CC)C(=O)N(C(=O)NCc2ccccc2)C1Oc1ccc(C(=O)O)cc1` (stereo unspecified): the k obs / 1 in assay [1] was 1500 1/M 1/s.

Regarding `CCOC(=O)C(OC(=O)NCc1ccccc1)N1C(=O)C(CC)(CC)C1Oc1ccccc1` (stereo unspecified), the k obs / 1 in assay [1] is 38.2 1/M 1/s.

In the case of `CCOC(=O)C(OC(=O)c1ccc(OC)cc1)N1C(=O)C(CC)(CC)C1Sc1nc2ccccc2o1` (stereo unspecified), in assay [1], the k obs / 1 was 12.9 1/M 1/s.

`CCC1(CC)C(=O)N(C2OC(=O)N(c3ccc(C)cc3)C2=O)C1Sc1nc2ccccc2o1` (stereo unspecified): the k obs / 1 in assay [4] is 80 1/M 1/s.

Regarding `CCOC(=O)C(OC(=O)c1ccc(OC)cc1)N1C(=O)C(CC)(CC)C1S(=O)(=O)c1ccccc1` (stereo unspecified), the k obs / 1 in assay [4] is 24.4 1/M 1/s.
